Measurements reported in ChEMBL document CHEMBL1133154, “Inhibition of inducible nitric oxide synthase by acetamidine derivatives of hetero-substituted lysine and homolysine” (Bioorg Med Chem Lett, 2000).
pIC50: −log10 of the molar value.

Tests used:
Nitric oxide synthase 3 [1] = biological target: T1, Nitric oxide synthase 3 (Homo sapiens, UniProt P29474); experiment: Inhibition of human endothelial Nitric Oxide Synthase
T1 sequence (P29474 whole entry): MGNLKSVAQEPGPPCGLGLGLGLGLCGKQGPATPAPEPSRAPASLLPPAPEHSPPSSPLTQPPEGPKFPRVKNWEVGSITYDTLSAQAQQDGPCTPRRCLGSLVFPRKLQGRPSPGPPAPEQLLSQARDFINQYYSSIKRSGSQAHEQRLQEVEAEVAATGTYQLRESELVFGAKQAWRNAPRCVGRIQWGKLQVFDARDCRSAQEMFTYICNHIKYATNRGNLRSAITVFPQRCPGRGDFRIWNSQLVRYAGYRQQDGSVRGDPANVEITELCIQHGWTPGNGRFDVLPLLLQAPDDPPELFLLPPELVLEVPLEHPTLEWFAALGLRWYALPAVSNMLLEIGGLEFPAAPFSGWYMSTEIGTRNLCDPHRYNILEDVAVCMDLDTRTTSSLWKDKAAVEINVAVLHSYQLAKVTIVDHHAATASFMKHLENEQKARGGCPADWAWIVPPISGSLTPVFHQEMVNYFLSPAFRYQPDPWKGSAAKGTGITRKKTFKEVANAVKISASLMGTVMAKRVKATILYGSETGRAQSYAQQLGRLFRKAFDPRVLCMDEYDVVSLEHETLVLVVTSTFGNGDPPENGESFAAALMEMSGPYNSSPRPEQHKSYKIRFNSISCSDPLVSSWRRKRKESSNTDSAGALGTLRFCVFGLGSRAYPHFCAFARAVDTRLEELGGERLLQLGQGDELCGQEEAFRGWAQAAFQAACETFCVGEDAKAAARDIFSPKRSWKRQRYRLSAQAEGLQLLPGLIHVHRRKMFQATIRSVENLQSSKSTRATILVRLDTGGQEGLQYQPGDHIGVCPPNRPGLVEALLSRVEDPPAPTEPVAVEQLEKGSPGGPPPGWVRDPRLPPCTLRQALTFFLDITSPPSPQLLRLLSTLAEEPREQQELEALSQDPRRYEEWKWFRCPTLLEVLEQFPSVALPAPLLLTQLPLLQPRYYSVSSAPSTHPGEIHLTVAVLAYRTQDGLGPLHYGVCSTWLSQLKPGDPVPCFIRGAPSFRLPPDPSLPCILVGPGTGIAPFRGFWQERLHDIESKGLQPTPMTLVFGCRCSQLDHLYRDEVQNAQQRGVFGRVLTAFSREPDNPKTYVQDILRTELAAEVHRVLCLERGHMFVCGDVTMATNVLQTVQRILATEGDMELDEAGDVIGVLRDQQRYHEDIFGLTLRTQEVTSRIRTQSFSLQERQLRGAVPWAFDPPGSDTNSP

[2] = biological target: Nitric oxide synthase (inducible and endothelial) (Homo sapiens) (UniProt P35228+P29474); experiment: Ratio of Endothelial Nitric Oxide Synthase to Inducible nitric oxide synthase; assay type: protein assay
Nitric oxide synthase 1 [3] = biological target: T2, Nitric oxide synthase 1 (Homo sapiens, UniProt P29475); experiment: Inhibition of human neuronal Nitric Oxide Synthase
[4] = biological target: Nitric oxide sythases; iNOS & nNOS (Homo sapiens) (UniProt P29475+P35228); experiment: Ratio of binding to Neuronal nitric oxide synthase and Inducible nitric oxide synthase; assay type: protein assay
[5] = biological target: Nitric oxide synthase, inducible (Homo sapiens, UniProt P35228); experiment: Inhibition of human inducible nitric oxide synthase
Nitric oxide synthase 1 [6] = biological target: T2, Nitric oxide synthase 1; experiment: Concentration required for inhibition of neuronal Nitric Oxide Synthase in human
In short: (§1)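 Recombinant human NOS enzymes (endothelial or neuronal isoform) were tested in an oxyhaemoglobin assay. Readings were taken 15–30 min after inhibitor addition so that time-dependent inhibition could develop, and IC50 values were derived from those readings.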

Nitric oxide synthase 3 [7] = biological target: T1, Nitric oxide synthase 3; experiment: Concentration required for inhibition of endothelial Nitric Oxide Synthase in human; in short: as §1

T2 sequence (P29475 whole entry): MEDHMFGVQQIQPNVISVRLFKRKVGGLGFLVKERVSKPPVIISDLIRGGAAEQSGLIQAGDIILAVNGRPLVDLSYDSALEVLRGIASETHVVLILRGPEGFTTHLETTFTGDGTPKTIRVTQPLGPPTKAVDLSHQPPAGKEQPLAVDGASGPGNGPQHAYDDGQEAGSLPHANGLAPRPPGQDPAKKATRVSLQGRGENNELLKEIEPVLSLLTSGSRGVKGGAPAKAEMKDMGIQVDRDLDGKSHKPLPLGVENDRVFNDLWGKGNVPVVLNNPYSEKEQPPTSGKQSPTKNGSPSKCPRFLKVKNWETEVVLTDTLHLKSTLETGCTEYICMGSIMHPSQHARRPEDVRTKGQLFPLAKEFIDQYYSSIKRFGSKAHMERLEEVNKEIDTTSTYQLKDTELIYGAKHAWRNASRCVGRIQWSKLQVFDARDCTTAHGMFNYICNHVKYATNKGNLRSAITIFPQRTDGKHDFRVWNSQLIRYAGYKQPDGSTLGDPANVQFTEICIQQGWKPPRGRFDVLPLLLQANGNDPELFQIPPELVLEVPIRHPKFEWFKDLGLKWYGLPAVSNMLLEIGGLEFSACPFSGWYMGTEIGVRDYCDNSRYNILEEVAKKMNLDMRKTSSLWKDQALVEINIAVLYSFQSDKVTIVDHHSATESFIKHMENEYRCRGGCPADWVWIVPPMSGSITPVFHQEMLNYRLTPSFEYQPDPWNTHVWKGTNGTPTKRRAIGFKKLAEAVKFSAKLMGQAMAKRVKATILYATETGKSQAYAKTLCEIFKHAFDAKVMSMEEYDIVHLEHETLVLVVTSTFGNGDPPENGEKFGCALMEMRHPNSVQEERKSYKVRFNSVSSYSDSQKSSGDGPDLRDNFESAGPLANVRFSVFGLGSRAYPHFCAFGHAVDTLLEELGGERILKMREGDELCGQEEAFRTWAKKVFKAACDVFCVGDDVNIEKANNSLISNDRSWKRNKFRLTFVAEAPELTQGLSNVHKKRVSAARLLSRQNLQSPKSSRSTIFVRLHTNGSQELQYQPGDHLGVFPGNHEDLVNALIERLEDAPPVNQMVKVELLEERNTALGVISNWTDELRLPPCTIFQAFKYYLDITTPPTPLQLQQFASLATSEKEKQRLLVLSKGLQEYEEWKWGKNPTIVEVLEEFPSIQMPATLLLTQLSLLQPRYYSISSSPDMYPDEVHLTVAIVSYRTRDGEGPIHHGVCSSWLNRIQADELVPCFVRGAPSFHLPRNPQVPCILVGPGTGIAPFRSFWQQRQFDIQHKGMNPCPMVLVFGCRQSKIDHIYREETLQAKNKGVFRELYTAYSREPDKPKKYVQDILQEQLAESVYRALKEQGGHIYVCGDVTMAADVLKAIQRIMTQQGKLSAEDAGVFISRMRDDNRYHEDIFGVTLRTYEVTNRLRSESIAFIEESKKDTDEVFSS
Nitric oxide sythases; iNOS & nNOS (Homo sapiens), sequence (P29475 whole entry, looked up): as the sequence (P29475 whole entry) above
Nitric oxide sythases; iNOS & nNOS (Homo sapiens), sequence (P35228 whole entry, looked up): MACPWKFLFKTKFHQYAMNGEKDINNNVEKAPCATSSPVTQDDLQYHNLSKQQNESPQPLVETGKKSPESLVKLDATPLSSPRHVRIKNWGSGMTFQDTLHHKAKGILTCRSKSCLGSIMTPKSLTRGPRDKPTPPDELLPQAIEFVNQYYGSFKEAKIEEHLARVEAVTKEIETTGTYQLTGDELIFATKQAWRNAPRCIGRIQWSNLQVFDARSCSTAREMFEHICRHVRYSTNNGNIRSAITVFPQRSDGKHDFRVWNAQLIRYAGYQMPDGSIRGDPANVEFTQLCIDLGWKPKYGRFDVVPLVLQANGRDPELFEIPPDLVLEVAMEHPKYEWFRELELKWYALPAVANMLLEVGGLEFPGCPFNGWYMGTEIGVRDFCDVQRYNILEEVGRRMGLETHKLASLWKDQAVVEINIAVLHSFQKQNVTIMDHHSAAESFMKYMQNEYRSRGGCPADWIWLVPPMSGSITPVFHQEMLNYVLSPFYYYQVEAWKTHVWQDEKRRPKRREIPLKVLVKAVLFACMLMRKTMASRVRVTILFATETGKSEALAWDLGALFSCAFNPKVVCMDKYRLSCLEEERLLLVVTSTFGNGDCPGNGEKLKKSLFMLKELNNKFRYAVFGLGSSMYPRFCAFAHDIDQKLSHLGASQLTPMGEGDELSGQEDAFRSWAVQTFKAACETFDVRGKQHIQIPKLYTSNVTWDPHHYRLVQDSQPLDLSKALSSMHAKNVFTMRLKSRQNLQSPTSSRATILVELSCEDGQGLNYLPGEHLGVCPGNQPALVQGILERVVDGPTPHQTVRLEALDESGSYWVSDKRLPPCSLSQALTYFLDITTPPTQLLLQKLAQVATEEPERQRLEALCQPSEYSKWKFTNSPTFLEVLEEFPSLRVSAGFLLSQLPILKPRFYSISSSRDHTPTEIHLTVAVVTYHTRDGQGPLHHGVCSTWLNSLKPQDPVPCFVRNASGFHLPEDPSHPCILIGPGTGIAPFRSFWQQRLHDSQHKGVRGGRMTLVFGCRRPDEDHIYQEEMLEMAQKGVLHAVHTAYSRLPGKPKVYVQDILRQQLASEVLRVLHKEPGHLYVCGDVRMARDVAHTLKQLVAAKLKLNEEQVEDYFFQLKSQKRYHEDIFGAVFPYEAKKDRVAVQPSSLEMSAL
Nitric oxide synthase, inducible, sequence (P35228 whole entry): as the sequence (P35228 whole entry, looked up) above

With `CC(=N)NCCOC[C@H](N)C(=O)O` the pIC50 (Nitric oxide synthase 3 [1]) was 4.89, the Ratio [2] was 11 and the pIC50 (Nitric oxide synthase 1 [3]) was 4.94. It also gave a Ratio [4] of 10 and a pIC50 [5] of 5.92.
In the case of `CC(=N)NCCS(=O)(=O)CCC(N)C(=O)O` (stereo not given), the pIC50 (Nitric oxide synthase 3 [1]) was < 4.00, the pIC50 (Nitric oxide synthase 1 [6]) was < 4.00 and the pIC50 [5] was < 4.00.
With `CC(=N)NCCS(=O)(=O)C[C@@H](N)C(=O)O` the pIC50 (Nitric oxide synthase 3 [1]) was < 3.00, the Ratio [2] was > 125 and the pIC50 (Nitric oxide synthase 1 [3]) was 3.20. The Ratio [4] was 78 and the pIC50 [5] was 5.10.
For `CC(=N)NCC[S+]([O-])CCC(N)C(=O)O` (stereo not given), the pIC50 (Nitric oxide synthase 3 [1]) was < 4.00, the pIC50 (Nitric oxide synthase 1 [3]) was < 4.00 and the pIC50 [5] was < 4.00.
Work on `CC(=N)NCCOCCC(N)C(=O)O` (stereo not given) yielded a pIC50 (Nitric oxide synthase 3 [1]) of 4.14, a Ratio [2] of 51 and a pIC50 (Nitric oxide synthase 1 [3]) of 5.22. For the same molecule, the Ratio [4] was 5 and the pIC50 [5] was 5.85.
With `CC(=N)NCCSCC[C@@H](N)C(=O)O` the pIC50 (Nitric oxide synthase 3 [1]) was < 4.00, the Ratio [2] was > 17 and the pIC50 (Nitric oxide synthase 1 [3]) was < 4.00. The Ratio [4] was > 17 and the pIC50 [5] was 5.23.
`CC(=N)NCC[S+]([O-])C[C@@H](N)C(=O)O` (stereo not given in full) showed a pIC50 (Nitric oxide synthase 3 [1]) of 3.81, a Ratio [2] of 19 and a pIC50 (Nitric oxide synthase 1 [3]) of 4.17. The Ratio [4] was 9 and the pIC50 [5] was 5.10.
With `CC(=N)NCCCCCC(N)C(=O)O` (stereo not given) the pIC50 (Nitric oxide synthase 3 [1]) was < 4.00, the Ratio [2] was > 5 and the pIC50 (Nitric oxide synthase 1 [3]) was < 4.00. The Ratio [4] was > 5 and the pIC50 [5] was 4.70.
`CC(=N)NCCSCC[C@H](N)C(=O)O` [GW-274150] showed a pIC50 (Nitric oxide synthase 3 [1]) of 3.33, a Ratio [2] of 333 and a pIC50 (Nitric oxide synthase 1 [3]) of 3.84. For the same molecule, the Ratio [4] was 104 and the pIC50 [5] was 5.85.
With `CC(=N)NCCCSC[C@H](N)C(=O)O` the pIC50 (Nitric oxide synthase 3 [1]) was < 4.00, the pIC50 (Nitric oxide synthase 1 [3]) was < 4.00 and the pIC50 [5] was 4.21.
With `CC(=N)NCCSC[C@@H](N)C(=O)O` the Ratio [2] was 57, the pIC50 (Nitric oxide synthase 1 [3]) was 4.88 and the Ratio [4] was 19. The pIC50 (Nitric oxide synthase 3 [7]) was 4.40 and the pIC50 [5] was 6.15.
`CC(=N)NCCCOC[C@H](N)C(=O)O` was tested, and the pIC50 (Nitric oxide synthase 3 [1]) was < 4.00, the pIC50 (Nitric oxide synthase 1 [3]) was < 4.00 and the pIC50 [5] was < 4.00.
`CC(=N)NCCCS(=O)(=O)C[C@H](N)C(=O)O` was tested, and the pIC50 (Nitric oxide synthase 3 [1]) was < 4.00, the pIC50 (Nitric oxide synthase 1 [3]) was < 4.00 and the pIC50 [5] was < 4.00.
`CC(=N)NCCCC[C@@H](N)C(=O)O` was tested, and the pIC50 (Nitric oxide synthase 3 [1]) was 4.11, the Ratio [2] was 49 and the pIC50 (Nitric oxide synthase 1 [3]) was 4.43. The Ratio [4] was 23 and the pIC50 [5] was 5.80.
With `CC(=N)NCCSC[C@H](N)C(=O)O` the pIC50 (Nitric oxide synthase 3 [1]) was < 4.00, the Ratio [2] was > 18 and the pIC50 (Nitric oxide synthase 1 [3]) was 4.28. For the same molecule, the Ratio [4] was 10 and the pIC50 [5] was 5.27.
